The record followed here is ChEMBL document CHEMBL1133105, “Antimalarial, antitrypanosomal, and antileishmanial activities and cytotoxicity of bis(9-amino-6-chloro-2-methoxyacridines): influence of the linker” (J Med Chem, 2000).

One test has as its system Leishmania infantum. Nature of the test: In Vitro evaluation for the percentage of activity towards Leishmania infantum at 3.13 uM Concentration; Toxic upon mouse primary peritoneal macrophages. It counts as functional, organism-based.
Details: not given
In outline: (§1)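 Starch-stimulated mouse peritoneal macrophages, 30 000/well, infected after 24 h with spleen-derived L. infantum amastigotes (10:1) together with 2-fold drug dilutions (12.5–1.56 µM). Incubated 7 days at 37 °C, 5% CO2. Wright-stained slides scored microscopically as % reduction of total parasite load or of infected macrophages. Uninfected treated cultures judged microscopically for macrophage toxicity.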
`COc1ccc2nc3cc(Cl)ccc3c(NCCNCCNc3c4ccc(Cl)cc4nc4ccc(OC)cc34)c2c1`: the Cytotoxicity result was “Toxic”.

The next test deals with Leishmania infantum. The experiment in a line: Percentage of activity against Leishmania infantum at 6.25 uM; Toxic upon mouse primary peritoneal macrophages. It counts as functional, organism-based.
Details: not given
An outline of the steps: as §1
Turning to `COc1ccc2nc3cc(Cl)ccc3c(NCCNCCNc3c4ccc(Cl)cc4nc4ccc(OC)cc34)c2c1`, the Cytotoxicity entry was “Toxic”.

The test system of another test is Leishmania infantum. The experiment in a line: In Vitro evaluation for the percentage of activity towards Leishmania infantum at 1.56 uM Concentration; Toxic upon mouse primary peritoneal macrophages.
Details: not given
Type of test: functional, organism-based. In outline: as §1
Turning to `COc1ccc2nc3cc(Cl)ccc3c(NCCNCCNc3c4ccc(Cl)cc4nc4ccc(OC)cc34)c2c1`, the Cytotoxicity entry was “Toxic”.

A further test concerns Leishmania infantum. The experiment in a line: Percentage of activity against Leishmania infantum at 12.5 uM Concentration; Toxic upon mouse primary peritoneal macrophages.
Details: not given
It counts as functional, organism-based. An outline of the steps:
as §1
With `COc1ccc2nc3cc(Cl)ccc3c(NCCNCCNc3c4ccc(Cl)cc4nc4ccc(OC)cc34)c2c1`, the Cytotoxicity result was “Toxic”.

The test system of another test is MRC5. Nature of the test: Cytotoxicity on MRC-5 cells at 12.5 uM. It counts as functional. The settings on record: Homo sapiens. An outline of the steps: (§2)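 MRC-5 human diploid embryonic lung cells seeded at 5 000/well, washed after 24 h, then given 2-fold drug dilutions (25, 12.5, 6.25, 3.13 µM) in RPMI + 5% FCS, final DMSO below 0.5%. Incubated 7 days at 37 °C, 5% CO2. MTT colorimetric read-out, scored as % reduction of absorbance at 540 nm versus untreated controls.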
Consider `COc1ccc2nc3cc(Cl)ccc3c(NCCNCCNc3c4ccc(Cl)cc4nc4ccc(OC)cc34)c2c1`, for which the cytotoxicity at 12.5 µM turned out to be 100%.

The next test concerns MRC5. The experiment in a line: Cytotoxicity on MRC-5 cells at 25 uM. It counts as functional. The settings on record: Homo sapiens. An outline of the steps:
as §2
With `COc1ccc2nc3cc(Cl)ccc3c(NCCNCCNc3c4ccc(Cl)cc4nc4ccc(OC)cc34)c2c1`, the cytotoxicity at 25 µM was determined as 100%.

In a further test the test system is MRC5. The experiment in a line: Cytotoxicity on MRC-5 cells at 3.13 uM. It counts as functional. The settings on record: Homo sapiens. In outline: as §2
Consider `COc1ccc2nc3cc(Cl)ccc3c(NCCNCCNc3c4ccc(Cl)cc4nc4ccc(OC)cc34)c2c1`, for which the cytotoxicity at 3.13 µM turned out to be 100%.

Another test relates to MRC5. The experiment in a line: Cytotoxicity on MRC-5 cells at 6.25 uM. It counts as functional. The settings on record: Homo sapiens. An outline of the steps:
as §2
`COc1ccc2nc3cc(Cl)ccc3c(NCCNCCNc3c4ccc(Cl)cc4nc4ccc(OC)cc34)c2c1` yielded a cytotoxicity at 6.25 µM of 100%.

A further test relates to Plasmodium falciparum. Nature of the test: In vitro sensitivity for Plasmodium falciparum FcB1R. It counts as functional, organism-based.
Details: not given
In outline:
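Asynchronous P. falciparum cultures in human erythrocytes (0.5% parasitemia, 1% haematocrit) exposed to serially diluted drug for 24 h at 37 °C. [3H]hypoxanthine (0.5 µCi/well) then added for a further 24 h. Uptake compared with drug-free controls on the same plate. IC50 taken from the concentration–response curve, averaged over independent experiments. DMSO ≤0.1%.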
Consider `COc1ccc2nc3cc(Cl)ccc3c(NCCNCCNc3c4ccc(Cl)cc4nc4ccc(OC)cc34)c2c1`, for which the IC50 was found to be 0.063 µM.

In another test the test system is Trypanosoma cruzi. Nature of the test: In Vitro evaluation for the percentage of activity towards Trypanosoma cruzi at 1.56 uM Concentration; Toxic upon mouse primary peritoneal macrophages. It counts as functional.
Details: not given
An outline of the steps: (§3)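 Mouse peritoneal macrophages, 30 000/well, infected after 24 h with about 100 000 T. cruzi trypomastigotes per well plus 2-fold drug dilutions (12.5–1.56 µM). Incubated 4 days at 37 °C, 5% CO2. Methanol-fixed, Giemsa-stained and scored microscopically as % reduction of total parasite load (free trypomastigotes plus intracellular amastigotes) versus untreated controls.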
On to `COc1ccc2nc3cc(Cl)ccc3c(NCCNCCNc3c4ccc(Cl)cc4nc4ccc(OC)cc34)c2c1`, for which the Cytotoxicity entry is “Toxic”.

A further test deals with Trypanosoma cruzi. Nature of the test: Percentage of activity against Trypanosoma cruzi at 12.5 uM; Toxic upon mouse primary peritoneal macrophages. It counts as functional, organism-based.
Details: not given
An outline of the steps: as §3
For `COc1ccc2nc3cc(Cl)ccc3c(NCCNCCNc3c4ccc(Cl)cc4nc4ccc(OC)cc34)c2c1`, the Cytotoxicity result was “Toxic”.

The subject of the next test is Trypanosoma cruzi. The experiment in a line: In Vitro evaluation for the percentage of activity towards Trypanosoma cruzi at 3.13 uM Concentration; Toxic upon mouse primary peritoneal macrophages.
Details: not given
Type of test: functional, organism-based. An outline of the steps: as §3
Regarding `COc1ccc2nc3cc(Cl)ccc3c(NCCNCCNc3c4ccc(Cl)cc4nc4ccc(OC)cc34)c2c1`, the Cytotoxicity entry is “Toxic”.

For the next test, the system named is Trypanosoma cruzi. Nature of the test: In Vitro evaluation for the percentage of activity towards Trypanosoma cruzi at 6.25 uM Concentration; Toxic upon mouse primary peritoneal macrophages. It counts as functional, organism-based.
Details: not given
An outline of the steps: as §3
On to `COc1ccc2nc3cc(Cl)ccc3c(NCCNCCNc3c4ccc(Cl)cc4nc4ccc(OC)cc34)c2c1`, for which the Cytotoxicity result is “Toxic”.

The subject of the next test is Trypanosoma brucei. Nature of the test: Percentage of activity against Trypanosoma brucei at 6.25 uM.
Details: not given
Type of test: functional. An outline of the steps:
(§4)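 Bloodstream-form T. brucei in HMI-9 medium, 10 000 parasites/well, exposed to 12.5, 6.25, 3.13 and 1.56 µM drug for 4 days. Read-out is % inhibition of parasite multiplication. Macrophage toxicity judged on mouse primary peritoneal macrophages.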
With `COc1ccc2nc3cc(Cl)ccc3c(NCCNCCNc3c4ccc(Cl)cc4nc4ccc(OC)cc34)c2c1`, the “Inhibition of parasite multiplication” value came out at 100%.

For a further test, the system named is Trypanosoma brucei. Nature of the test: Percentage of activity against Trypanosoma brucei at 12.5 uM. Type of test: functional.
Details: not given
An outline of the steps:
as §4
For `COc1ccc2nc3cc(Cl)ccc3c(NCCNCCNc3c4ccc(Cl)cc4nc4ccc(OC)cc34)c2c1`, the “Inhibition of parasite multiplication” value stood at 100%.

For a further test, the system named is Trypanosoma brucei. Nature of the test: Percentage of activity against Trypanosoma brucei at 1.56 uM. It counts as functional.
Details: not given
An outline of the steps:
as §4
In the case of `COc1ccc2nc3cc(Cl)ccc3c(NCCNCCNc3c4ccc(Cl)cc4nc4ccc(OC)cc34)c2c1`, the “Percent inhibition of parasite multiplication” value is given as 100%.

The subject of another test is Trypanosoma brucei. The experiment in a line: Percentage of activity against Trypanosoma brucei at 3.13 uM.
Details: not given
Type of test: functional. In outline:
as §4
`COc1ccc2nc3cc(Cl)ccc3c(NCCNCCNc3c4ccc(Cl)cc4nc4ccc(OC)cc34)c2c1` registered a Parasite growth inhibition of 100%.

What is called IC50 is the concentration that gives 50% inhibition. A higher IC50 goes with weaker potency.
